Reference: ChEMBL document CHEMBL3102806, “1,2,4-Triazole/oxime hybrids as new strategy for nitric oxide donors: Synthesis, anti-inflammatory, ulceroginicity and antiproliferative activities” (Eur J Med Chem, 2014)

Legend:
MDA-MB-231 = assay: Growth inhibition of human MDA-MB-231 cells assessed as cell growth at 10^-5 M after 48 hrs by sulforhodamine B assay relative to control; assay type: functional; details: MDA-MB-231, 48 h, read-out: Activity
Summary of the method: (§1)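 NCI primary screen, one-dose format across about 60 human tumour cell lines. Single addition at 10^-5 M with 48 h incubation; SRB protein-binding dye end point read spectrophotometrically. Reported as percent growth of treated cells versus untreated controls.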

786-0 = assay: Growth inhibition of human 786-0 cells assessed as cell growth at 10^-5 M after 48 hrs by sulforhodamine B assay relative to control; assay type: functional; details: 786-0, 48 h, read-out: Activity
Summary of the method: (§2)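 NCI ~60 human tumour cell line screen. Single concentration of 10^-5 M added to cultures for 48 h. End point by sulforhodamine B protein staining read spectrophotometrically. Percent growth relative to untreated control cells.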

PC-3 = assay: Growth inhibition of human PC3 cells assessed as cell growth at 10^-5 M after 48 hrs by sulforhodamine B assay relative to control; assay type: functional; details: PC-3, 48 h, read-out: Activity; summary of the method: as §1
RPMI-8226 = assay: Growth inhibition of human RPMI8226 cells assessed as cell growth at 10^-5 M after 48 hrs by sulforhodamine B assay relative to control; assay type: functional; details: RPMI-8226, 48 h, read-out: Activity; summary of the method: as §1
HCT-15 = assay: Growth inhibition of human HCT15 cells assessed as cell growth at 10^-5 M after 48 hrs by sulforhodamine B assay relative to control; assay type: functional; details: HCT-15, 48 h, read-out: Activity; summary of the method: as §2
[1] = Induction of nitric oxide release in phosphate buffer at 10^-4 M at pH 7.4 after 4 hrs by Griess colorimetric method in presence of N-acetylcysteine; assay type: physicochemical; details: pH 7.4, 4 h, 100 µM
Summary of the method: (§3)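 Final drug concentration 10^-4 M, added from DMF into 1:1 50 mM phosphate buffer (pH 7.4)/MeOH containing 5 × 10^-4 M N-acetylcysteine, at 37 °C. Nitrite read with Griess reagent after 10 min at room temperature, absorbance at 546 nm. Calibration with sodium nitrite standards (10–80 nmol/ml). Reported as mol NO per mol, n = 4 reaction mixtures.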

[2] = Induction of nitric oxide release in HCl buffer at 10^-4 M at pH 1 after 1 hr by Griess colorimetric method in presence of N-acetylcysteine; assay type: physicochemical; details: pH 1, 1 h, 100 µM
Summary of the method: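 Same Griess nitrite procedure at 10^-4 M final drug with N-acetylcysteine at 37 °C, but with 0.1 N HCl (pH 1) in place of the pH 7.4 phosphate buffer. Absorbance at 546 nm against a sodium nitrite calibration curve.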

SN12C = assay: Growth inhibition of human SN12C cells assessed as cell growth at 10^-5 M after 48 hrs by sulforhodamine B assay relative to control; assay type: functional; details: read-out: Activity
Summary of the method: (§4)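 NCI primary screen across about 60 human tumour cell lines. Single dose of 10^-5 M, cultures incubated 48 h, end point by sulforhodamine B protein staining read spectrophotometrically. Results are given as percent growth of treated cells relative to untreated control cells.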

TK-10 = assay: Growth inhibition of human TK10 cells assessed as cell growth at 10^-5 M after 48 hrs by sulforhodamine B assay relative to control; assay type: functional; details: TK-10, 48 h, read-out: Activity; summary of the method: as §4
NCI-H23 = assay: Growth inhibition of human NCI-H23 cells assessed as cell growth at 10^-5 M after 48 hrs by sulforhodamine B assay relative to control; assay type: functional; details: NCI-H23, 48 h, read-out: Activity; summary of the method: as §1
OVCAR-8 = assay: Growth inhibition of human OVCAR8 cells assessed as cell growth at 10^-5 M after 48 hrs by sulforhodamine B assay relative to control; assay type: functional; details: OVCAR-8, 48 h, read-out: Activity; summary of the method: as §1
Rattus norvegicus = assay: Antiinflammatory activity in albino rat assessed as inhibition of carrageenan-induced paw edema at 0.28 mmol/kg, po administered 30 mins prior to carrageenan-challenge measured after 5 hrs relative to control; assay type: functional
Summary of the method: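 Male albino rats in groups of four were fasted 24 h with water allowed. Dosing was oral at 0.28 mmol/kg, suspended in 0.5% w/v CMC; controls got CMC alone. After 30 min, 0.1 ml of 1% carrageenan in saline went subplantar into the right hind paw and saline into the left. Paw thickness was read by caliper before and at 1–5 h. % inhibition = [(VR−VL)control−(VR−VL)treated]/(VR−VL)control ×100. Mean ± SEM, n = 4, one-way ANOVA vs control.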

[3] = Growth inhibition of human SF539 cells assessed as cell growth at 10^-5 M after 48 hrs by sulforhodamine B assay relative to control; assay type: functional; details: SF-539, 48 h, read-out: Activity; summary of the method: as §1
[4] = Growth inhibition of human Hs 578T cells assessed as cell growth at 10^-5 M after 48 hrs by sulforhodamine B assay relative to control; assay type: functional; details: read-out: Activity; summary of the method: as §2
[5] = Growth inhibition of human OVCAR4 cells assessed as cell growth at 10^-5 M after 48 hrs by sulforhodamine B assay relative to control; assay type: functional; details: OVCAR-4, 48 h, read-out: Activity; summary of the method: as §1
[6] = Induction of nitric oxide release in phosphate buffer at 10^-4 M at pH 7.4 after 2 hrs by Griess colorimetric method in presence of N-acetylcysteine; assay type: physicochemical; details: pH 7.4, 2 h, 100 µM; summary of the method: as §3
A549 = assay: Growth inhibition of human A549/ATCC cells assessed as cell growth at 10^-5 M after 48 hrs by sulforhodamine B assay relative to control; assay type: functional; details: A549, 48 h, read-out: Activity; summary of the method: as §2
K562 = assay: Growth inhibition of human K562 cells assessed as cell growth at 10^-5 M after 48 hrs by sulforhodamine B assay relative to control; assay type: functional; details: K562, 48 h, read-out: Activity; summary of the method: as §2
M14 = assay: Growth inhibition of human M14 cells assessed as cell growth at 10^-5 M after 48 hrs by sulforhodamine B assay relative to control; assay type: functional; details: M14, 48 h, read-out: Activity; summary of the method: as §1
[7] = Induction of nitric oxide release in phosphate buffer at 10^-4 M at pH 7.4 after 3 hrs by Griess colorimetric method in presence of N-acetylcysteine; assay type: physicochemical; details: pH 7.4, 3 h, 100 µM; summary of the method: as §3
LOX IMVI = assay: Growth inhibition of human LOXIMVI cells assessed as cell growth at 10^-5 M after 48 hrs by sulforhodamine B assay relative to control; assay type: functional; details: read-out: Activity; summary of the method: as §1
COLO 205 = assay: Growth inhibition of human COLO205 cells assessed as cell growth at 10^-5 M after 48 hrs by sulforhodamine B assay relative to control; assay type: functional; details: COLO 205, 48 h, read-out: Activity; summary of the method: as §2
NCI-H460 = assay: Growth inhibition of human NCI-H460 cells assessed as cell growth at 10^-5 M after 48 hrs by sulforhodamine B assay relative to control; assay type: functional; details: NCI-H460, 48 h, read-out: Activity; summary of the method: as §1
KM12 = assay: Growth inhibition of human KM12 cells assessed as cell growth at 10^-5 M after 48 hrs by sulforhodamine B assay relative to control; assay type: functional; details: KM12, 48 h, read-out: Activity; summary of the method: as §1
SF-268 = assay: Growth inhibition of human SF268 cells assessed as cell growth at 10^-5 M after 48 hrs by sulforhodamine B assay relative to control; assay type: functional; details: SF-268, 48 h, read-out: Activity; summary of the method: as §1

SMILES | growth at 10 µM (MDA-MB-231) | growth at 10 µM (786-0) | growth at 10 µM (PC-3) | growth at 10 µM (RPMI-8226) | growth at 10 µM (HCT-15) | Activity [1] | Activity [2] | growth at 10 µM (SN12C) | growth at 10 µM (TK-10) | growth at 10 µM (NCI-H23) | growth at 10 µM (OVCAR-8) | inhibition in vivo at 280 µmol/kg (Rattus norvegicus) | growth at 10 µM [3] | growth at 10 µM [4] | growth at 10 µM [5] | Activity [6] | growth at 10 µM (A549) | growth at 10 µM (K562) | growth at 10 µM (M14) | Activity [7] | also measured
C/C(=N\O)c1ccc(NC(=O)CSc2nnc(-c3ccccc3)n2-c2ccccc2)cc1 | 20.9% | 92.7% | 104% | 91.2% | 84% | 0.23 mol/mol | Not Active | 76.2% | 73.7% | 76.6% | 90.8% | 66% | 97.2% | 79.6% | 86.2% | 0.15 mol/mol | 81.9% | 95.8% | 100% | 0.2 mol/mol | growth at 10 µM (LOX IMVI): 82.9%; growth at 10 µM (COLO 205): 91.1%; growth at 10 µM (NCI-H460): -34.7%; growth at 10 µM (KM12): 83.1%; growth at 10 µM (SF-268): 92.2%
COc1ccc(-c2nnc(SCC(=O)Nc3ccc(/C(C)=N/O)cc3)n2-c2ccccc2)cc1OC | 47.9% | 64.5% | 110% | 91.6% | 98.6% | 0.39 mol/mol | Not Active | 71.8% | 41.1% | 68.8% | 42.8% | 76% | 43% | 42.8% | 103% | 0.2 mol/mol | 70.7% | 105% | 89.9% | 0.23 mol/mol | growth at 10 µM (LOX IMVI): 80.1%; growth at 10 µM (COLO 205): 99.1%; growth at 10 µM (NCI-H460): 102%; growth at 10 µM (KM12): 106%; growth at 10 µM (SF-268): 30.6%
